Key:
[1] = molecular target: T1, Solute carrier family 15 member 1 (Homo sapiens, UniProt P46059); assay: Inhibition of human PEPT1 expressed in CHOK1 cells assessed as Gly-Sar uptake at 0.3 to 10 mM after 10 mins by HPLC coupled with radiodetection analysis; assay type: cell-based; details: cho-k1, 10 min, 10000 µM
T1 sequence (P46059 whole entry): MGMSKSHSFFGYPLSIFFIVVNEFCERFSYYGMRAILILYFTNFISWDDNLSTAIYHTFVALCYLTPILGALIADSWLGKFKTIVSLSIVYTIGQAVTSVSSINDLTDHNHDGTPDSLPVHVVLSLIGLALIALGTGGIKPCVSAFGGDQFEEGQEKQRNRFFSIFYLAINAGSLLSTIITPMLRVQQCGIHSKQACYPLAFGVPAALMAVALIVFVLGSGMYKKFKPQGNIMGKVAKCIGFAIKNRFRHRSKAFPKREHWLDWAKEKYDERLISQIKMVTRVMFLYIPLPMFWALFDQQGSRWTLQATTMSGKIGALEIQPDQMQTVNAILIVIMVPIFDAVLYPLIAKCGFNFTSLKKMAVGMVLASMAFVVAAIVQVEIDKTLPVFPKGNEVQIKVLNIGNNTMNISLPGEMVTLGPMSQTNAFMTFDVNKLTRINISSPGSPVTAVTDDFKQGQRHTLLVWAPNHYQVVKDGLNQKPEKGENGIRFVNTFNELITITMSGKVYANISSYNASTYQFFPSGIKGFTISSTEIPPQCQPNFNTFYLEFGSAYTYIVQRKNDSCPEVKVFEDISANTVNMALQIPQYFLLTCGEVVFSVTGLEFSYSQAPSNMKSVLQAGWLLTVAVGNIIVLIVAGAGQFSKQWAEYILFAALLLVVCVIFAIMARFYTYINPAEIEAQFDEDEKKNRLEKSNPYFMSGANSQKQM
Summary of the method: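 Competition assay in CHO-PEPT1 cells: 2 µM [3H]Gly-Sar with oseltamivir or oseltamivir carboxylate at 0.3–10 mM, 10 min at 37°C, pH 6, KH/MES buffer. Tyr-Phe 0.5 mM served as positive control. Intracellular radioactivity was measured per mg protein. Three independent experiments.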

[2] = Tmax in adult fasted Sprague-Dawley rat at 30 mg/kg, po administered as solution in bovine milk by HPLC-tandem mass spectrometry; assay type: ADME, organism-based; set-up: dose 30 mg/kg, route oral; details: in vivo
Summary of the method: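 Male Sprague-Dawley rats (7–8 weeks, 243–283 g) had jugular-vein cannulas and 3 days' recovery. Fasting ran from 6 h predose through the 6 h study. Three rats per vehicle received 30 mg/kg oral (10 ml/kg). Blood was sampled 0.25–6 h into K2EDTA tubes with dichlorvos. Plasma was assayed by HPLC-MS/MS (0.1–500 µg/l). Tmax was read graphically (noncompartmental).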

[3] = Cmax in adult fasted Sprague-Dawley rat at 30 mg/kg, po administered as 125 mM aqueous Gly-Sar solution by HPLC-tandem mass spectrometry; assay type: ADME, organism-based; set-up: dose 30 mg/kg, route oral; details: in vivo
Summary of the method: (§1)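 Adult cannulated Sprague-Dawley rats, fasted (from 6 h predose) or fed, dosed orally at 30 mg/kg (10 ml/kg), 3 per group. Serial jugular plasma with dichlorvos stabilisation, measured by LC-MS/MS. Cmax read graphically from the concentration-time profile.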

[4] = Cmax in adult fed Sprague-Dawley rat at 30 mg/kg, po administered as solution in bovine milk by HPLC-tandem mass spectrometry; assay type: ADME, organism-based; set-up: dose 30 mg/kg, route oral; details: in vivo; summary of the method: as §1
[5] = Drug uptake in CHOK1 cells at pH 6 by HPLC coupled with radiodetection analysis; assay type: ADME, cell-based, Cricetulus griseus; details: chinese hamster, cho-k1, pH 6
[6] = Tmax in adult fed Sprague-Dawley rat at 30 mg/kg, po administered as solution in bovine milk by HPLC-tandem mass spectrometry; assay type: ADME, organism-based; set-up: dose 30 mg/kg, route oral; details: in vivo
Summary of the method: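 Cannulated adult male Sprague-Dawley rats with chow ad libitum, 3 per vehicle, were given oral 30 mg/kg (10 ml/kg). Plasma analysis was by HPLC-MS/MS, with Tmax taken graphically from concentration-time profiles.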

[7] = AUC(0 to 6 hrs) in adult fed Sprague-Dawley rat at 30 mg/kg, po administered as 125 mM aqueous Gly-Sar solution by HPLC-tandem mass spectrometry; assay type: ADME, organism-based; set-up: time < 6 hr, dose 30 mg/kg, route oral; details: plasma
Summary of the method: (§2)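 Sprague-Dawley males, 7-8 weeks, 243-283 g, jugular-cannulated, 3 days' recovery; fed (chow ad libitum). Single oral dose of 30 mg/kg (free base) at 10 ml/kg; 3 rats/group. Jugular blood taken at 0.25-24 h into K2EDTA with dichlorvos, kept on ice. Plasma analysed by validated LC-MS/MS (0.1-500 μg/l). Noncompartmental analysis; AUC by linear trapezoid, AUC0-∞ extrapolated using λz.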

[8] = AUC(0 to 24 hrs) in adult fed Sprague-Dawley rat at 30 mg/kg, po administered as 125 mM aqueous Gly-Sar solution by HPLC-tandem mass spectrometry; assay type: ADME, organism-based; set-up: time < 24 hr, dose 30 mg/kg, route oral; details: plasma; summary of the method: as §2
[9] = Cmax in juvenile breast-fed Sprague-Dawley rat at 30 mg/kg, po administered as water solution by HPLC-tandem mass spectrometry; assay type: ADME, organism-based; set-up: dose 30 mg/kg, route oral; details: in vivo
Summary of the method: (§3)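 7-day-old Sprague-Dawley pups (9.7-18.9 g, both sexes), 15 per group. Given 30 mg/kg by oral gavage (10 ml/kg); breast-fed pups stayed with dams, fasted pups were removed 8 h before dosing. Blood taken by cardiac puncture under isoflurane at 0.25, 0.5, 1, 2 and 5 h, n=3 per time point (composite design). Dichlorvos-treated plasma assayed by LC-MS/MS; AUC0-5h by noncompartmental analysis.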

[10] = Tmax in juvenile breast-fed Sprague-Dawley rat at 30 mg/kg, po administered as water solution by HPLC-tandem mass spectrometry; assay type: ADME, organism-based; set-up: dose 30 mg/kg, route oral; details: in vivo
Summary of the method: (§4)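 Seven-day-old Sprague-Dawley pups, males and females, 15 per group, were gavaged with 30 mg/kg (10 ml/kg). Breast-fed pups stayed with their dams; fasted pups were removed from 8 h predose through 5 h. Cardiac blood was drawn under isoflurane at 0.25, 0.5, 1, 2 and 5 h (composite, n=3/time point), with dichlorvos added. Plasma was analyzed by HPLC-MS/MS and Tmax read graphically.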

[11] = Cmax in juvenile fasted Sprague-Dawley rat at 30 mg/kg, po administered as water solution by HPLC-tandem mass spectrometry; assay type: ADME, organism-based; set-up: dose 30 mg/kg, route oral; details: in vivo; summary of the method: as §3
[12] = Tmax in juvenile fasted Sprague-Dawley rat at 30 mg/kg, po administered as solution in bovine milk by HPLC-tandem mass spectrometry; assay type: ADME, organism-based; set-up: dose 30 mg/kg, route oral; details: in vivo; summary of the method: as §4
[13] = Drug uptake in CHOK1 cells by HPLC coupled with radiodetection analysis in presence of KH and Hanks' balanced salt solution; assay type: ADME, cell-based, Cricetulus griseus; details: chinese hamster, cho-k1
[14] = Tmax in healthy human at 150 mg, po administered as single dose by HPLC-tandem mass spectrometry under fed conditions; assay type: ADME, organism-based; details: in vivo
Summary of the method: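 Open-label crossover food-effect study in 18 healthy volunteers (9 male, 9 female, mean age 26). Each received a single 150 mg oral dose of the marketed formulation, once fasting from midnight and once after a high-fat, high-calorie breakfast, separated by a 7–10 day washout. Plasma and urine were collected over 0–72 h and assayed by HPLC-MS/MS for oseltamivir and carboxylate.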

[15] = Drug excretion in healthy human urine assessed as unchanged drug level at 150 mg, po administered as single dose by HPLC-tandem mass spectrometry under fed conditions; assay type: ADME, organism-based; details: read-out: Drug excretion
Summary of the method: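 Open-label crossover in 18 healthy volunteers (9 male, 9 female, mean age 26). Each received marketed oseltamivir 150 mg orally, once fasted from midnight and once after a high-fat, high-calorie breakfast, with a 7-10 day washout. Plasma and urine collected over 0-72 h and analysed by HPLC-MS/MS. AUC and Cmax compared after log transformation.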

| inhibition (INH) [1] | Tmax [2] [h] | Cmax [3] [ng/mL] | Cmax [4] [ng/mL] | Drug uptake [5] | Tmax [6] [h] | AUC(0-t) at 6 h [7] [ng·h/mL] | AUC(0-t) at 24 h [8] [ng·h/mL] | Cmax [9] [ng/mL] | Tmax [10] [h] | Cmax [11] [ng/mL] | Tmax [12] [h] | Drug uptake [13] | Tmax [14] [h] | dose excreted [15] [%] | Structure (SMILES) |
| --- | --- | --- | --- | --- | --- | --- | --- | --- | --- | --- | --- | --- | --- | --- | --- |
| Not Active | 1.92 | 2560 | 1310 | Active | 0.75 | 2960 | 4860 | 1500 | 5 | 3100 | 5 | Active | 5.42 | 55.5 | CCC(CC)O[C@@H]1C=C(C(=O)O)C[C@H](N)[C@H]1NC(C)=O [OSELTAMIVIR CARBOXYLATE] |
| Not Active | 0.5 | 2070 | 1430 | Active | 0.41 | 2280 | 2830 | 6140 | 1 | 10500 | 1 | Active | 2.06 | 4.32 | CCOC(=O)C1=C[C@@H](OC(CC)CC)[C@H](NC(C)=O)[C@@H](N)C1 [OSELTAMIVIR] |
